Measurements from ChEMBL document CHEMBL3044924, “Design, synthesis, and insecticidal activities of phthalamides containing a hydrazone substructure” (2010).
Values after ≈ are worked out from the molar mass of the structure shown. Active and inactive are the calls of the source. The rule behind the calls is not given here.

Columns and labels:
[1] = test system: Myzus persicae; assay: Stomach toxicity in adult Myzus persicae (green peach aphid) in compound treated cabbage leaves assessed as mortality at 600 mg/L at 25 degC and 85% RH for 24 hr; type: functional, organism-based
[2] = test system: Plutella xylostella; assay: Larvicidal activity against second instar Plutella xylostella (diamondback moth) in compound treated cabbage leaves assessed as mortality at 600 mg/L measured after 3 days; type: functional; conditions: 72 h
In short: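 Lab-reared field-collected stock (Haidian, Beijing), second-instar larvae. Leaf-dip assay: 2.0 cm cabbage leaf disks dipped 5 s in test solution, air-dried, then placed in a 6.0 cm tube lined with filter paper. Larvae added within 10 s. Mortality (%) scored 3 days after treatment, two replicates.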

[3] = test system: Myzus persicae; assay: Insecticidal activity against adult Myzus persicae (green peach aphid) in compound treated cabbage leaves assessed as mortality at 25 degC and 85% RH for 24 hr; type: functional
[4] = test system: Myzus persicae; assay: Insecticidal activity against adult Myzus persicae (green peach aphid) in compound treated cabbage leaves assessed as mortality at 12.5 mg/L at 25 degC and 85% RH for 24 hr; type: functional
In short: (§1)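 Aphids exposed to treated leaf at 200, 50 and 12.5 mg/L. Mortality corrected for untreated controls with Abbott's formula.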

[5] = test system: Myzus persicae; assay: Insecticidal activity against adult Myzus persicae (green peach aphid) in compound treated cabbage leaves assessed as mortality at 200 mg/L at 25 degC and 85% RH for 24 hr; type: functional; in short: as §1
[6] = test system: Myzus persicae; assay: Insecticidal activity against adult Myzus persicae (green peach aphid) in compound treated cabbage leaves assessed as mortality at 50 mg/L at 25 degC and 85% RH for 24 hr; type: functional; in short: as §1
[7] = test system: Myzus persicae; assay: Insecticidal activity against adult Myzus persicae (green peach aphid) in compound treated cabbage leaves assessed as mortality at 600 mg/L at 25 degC and 85% RH for 24 hr; type: functional

Compound | Activity [1] | mortality at 600 µg/mL [2] [%] | LC50 [3] [µg/mL] | mortality at 12.5 µg/mL [4] [%] | mortality at 200 µg/mL [5] [%] | mortality at 50 µg/mL [6] [%] | mortality at 600 µg/mL [7] [%]
CC(C)NC(=O)c1ccc(Cl)cc1C(=O)NN=Cc1ccc(F)cc1 | Active | 100 | 68.1 (≈ 188 µM) | 21.9 | 57.8 | 52.8 | 91.3
CCCCNC(=O)c1ccc(Cl)cc1C(=O)NN=Cc1cccs1 | Active | 44.4 | 124 (≈ 341 µM) | 9.4 | 35.7 | 23.3 | 98.6
O=C(NN=Cc1ccccc1F)c1cc(Cl)ccc1C(=O)NC1CCCCC1 | Active | 33.3 | 276 (≈ 687 µM) | 5.9 | 23.8 | 8.3 | 90.2
CC(C)NC(=O)c1ccc(Cl)cc1C(=O)NN=Cc1ccco1 | Active | 44.4 | 161 (≈ 484 µM) | 18.6 | 29.3 | 25.4 | 100
O=C(NN=Cc1ccco1)c1cc(Cl)ccc1C(=O)NC1CCCCC1 | Active | 33.3 | 221 (≈ 592 µM) | 8.2 | 15.7 | 20 | 100
Cc1ccc(C=NNC(=O)c2cc(Cl)ccc2C(=O)NC2CCCCC2)o1 | Active | 33.3 | 271 (≈ 700 µM) | 0 | 16 | 7.3 | 93
CCCCNC(=O)c1ccc(Cl)cc1C(=O)NN=Cc1ccccc1F | Active | 22.2 | 122 (≈ 324 µM) | 9.7 | 39.6 | 34 | 94.6
Cc1nn(-c2ccccc2)c(Cl)c1C=NNC(=O)c1cc(Cl)ccc1C(=O)NC1CCCCC1 | Active | 66.7 | 266 (≈ 534 µM) | 16.7 | 9.5 | 9.1 | 91.9
O=C(NN=Cc1ccc(O)cc1)c1cc(Cl)ccc1C(=O)NC1CCCCC1 | Active | 55.6 | 244 (≈ 611 µM) | 25.7 | 24.6 | 19.4 | 92.6
CC(C)NC(=O)c1ccc(Cl)cc1C(=O)NN=Cc1ccc(O)cc1 | Active | 55.6 | 129 (≈ 357 µM) | 5.4 | 55.6 | 16.9 | 100
CC(C)NC(=O)c1ccc(Cl)cc1C(=O)NN=Cc1ccccc1Cl | Active | 33.3 | 171 (≈ 451 µM) | 16.3 | 28.2 | 12.5 | 92.9
CCCCNC(=O)c1ccc(Cl)cc1C(=O)NN=Cc1ccc(F)cc1 | Active | 33.3 | 310 (≈ 825 µM) | 19 | 20 | 18.6 | 97.7
CCCCNC(=O)c1ccc(Cl)cc1C(=O)NN=Cc1ccc(C(F)(F)F)cc1 | Active | 33.3 | 130 (≈ 305 µM) | 12.5 | 49.3 | 22.9 | 96.6
Cc1ccc(C=NNC(=O)c2cc(Cl)ccc2C(=O)NC(C)C)o1 | Active | 44.4 | 122 (≈ 350 µM) | 13.8 | 50 | 16.9 | 96.4
CC(C)NC(=O)c1ccc(Cl)cc1C(=O)NN=Cc1cccs1 | Active | 0 | 70.5 (≈ 202 µM) | 24 | 45.5 | 30.3 | 98.7
CCCCNC(=O)c1ccc(Cl)cc1C(=O)NN=Cc1ccco1 | Active | 44.4 | 234 (≈ 673 µM) | 0 | 20 | 11.7 | 100
Cc1ccc(C=NNC(=O)c2cc(Cl)ccc2C(=O)NC(C)C)s1 | Active | 55.6 | 76.2 (≈ 209 µM) | 29.3 | 52.3 | 32.7 | 100
O=C(NN=Cc1ccccc1Cl)c1cc(Cl)ccc1C(=O)NC1CCCCC1 | Active | 66.7 | 148 (≈ 355 µM) | 26.2 | 41.3 | 28 | 100
Cc1ccsc1C=NNC(=O)c1cc(Cl)ccc1C(=O)NC(C)C | Active | 44.4 | 124 (≈ 342 µM) | 16.3 | 56.1 | 25.5 | 90.6
Cc1cc(C(F)(C(F)(F)F)C(F)(F)F)ccc1NC(=O)c1cccc(I)c1C(=O)NC(C)(C)CS(C)(=O)=O [FLUBENDIAMIDE] | – | – | 184 (≈ 270 µM) | – | – | – | –
O=C(NN=Cc1cccs1)c1cc(Cl)ccc1C(=O)NC1CCCCC1 | Active | 33.3 | 113 (≈ 290 µM) | 19.6 | 37.8 | 13.5 | 98.8
Cc1ccsc1C=NNC(=O)c1cc(Cl)ccc1C(=O)NC1CCCCC1 | Active | 11.1 | 58.9 (≈ 146 µM) | 22.4 | 45.2 | 41.7 | 90.6
